Numbering of substitutions follows the chain as printed.
Experiments:
Details in all cases: stereoisomer not certain
[1] = test system: T1, OR6K3
T1 sequence (whole entry): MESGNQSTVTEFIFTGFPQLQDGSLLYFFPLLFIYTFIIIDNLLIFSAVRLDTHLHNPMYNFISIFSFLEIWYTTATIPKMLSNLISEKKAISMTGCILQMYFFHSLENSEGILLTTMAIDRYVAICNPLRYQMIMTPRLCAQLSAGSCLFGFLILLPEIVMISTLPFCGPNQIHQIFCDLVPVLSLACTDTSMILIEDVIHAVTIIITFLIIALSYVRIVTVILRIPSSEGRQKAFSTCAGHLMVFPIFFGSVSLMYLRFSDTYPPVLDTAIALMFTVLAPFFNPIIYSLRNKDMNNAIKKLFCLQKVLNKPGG
How it was run: (§1)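 Assay methods differ from source to source, frequently being transient luciferase assays in mammalian cell lines. For each receptor–molecule pair, the label responsive (active) applies when the original authors judged the measured signal statistically different from baseline, and non-responsive (inactive) applies otherwise.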

[2] = biological target: T2, OR6K6 (Homo sapiens) (UniProt Q8NGW6)
T2 sequence (whole entry): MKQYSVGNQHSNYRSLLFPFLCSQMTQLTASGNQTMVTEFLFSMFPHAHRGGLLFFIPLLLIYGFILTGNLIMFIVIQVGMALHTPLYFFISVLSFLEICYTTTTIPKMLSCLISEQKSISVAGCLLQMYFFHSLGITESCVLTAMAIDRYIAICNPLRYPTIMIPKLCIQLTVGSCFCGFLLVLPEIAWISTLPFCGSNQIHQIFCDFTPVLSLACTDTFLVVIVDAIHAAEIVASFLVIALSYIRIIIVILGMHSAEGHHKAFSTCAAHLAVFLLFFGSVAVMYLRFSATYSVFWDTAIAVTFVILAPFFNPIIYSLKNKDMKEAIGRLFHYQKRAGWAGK
How it was run: as §1

[3] = biological target: T3, OR6M1 (Homo sapiens) (UniProt Q8NGM8)
T3 sequence (whole entry): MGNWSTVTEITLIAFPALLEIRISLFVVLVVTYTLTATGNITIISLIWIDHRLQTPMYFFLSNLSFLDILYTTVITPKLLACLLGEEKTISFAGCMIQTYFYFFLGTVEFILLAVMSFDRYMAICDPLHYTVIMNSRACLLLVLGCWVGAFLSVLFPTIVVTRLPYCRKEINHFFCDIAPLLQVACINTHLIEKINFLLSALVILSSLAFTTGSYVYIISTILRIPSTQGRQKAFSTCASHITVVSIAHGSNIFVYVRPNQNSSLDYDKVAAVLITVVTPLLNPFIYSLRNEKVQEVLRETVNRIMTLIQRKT
How it was run: as §1

[4] = test system: T4, OR6M1 R224C
T4 sequence (whole entry): T3 sequence (whole entry) with R224C
How it was run: as §1

[5] = test system: T5, OR6M1 T276K
T5 sequence (whole entry): T3 sequence (whole entry) with T276K
How it was run: as §1

[6] = biological target: T6, OR6N1 (Homo sapiens) (UniProt Q8NGY5)
T6 sequence (whole entry): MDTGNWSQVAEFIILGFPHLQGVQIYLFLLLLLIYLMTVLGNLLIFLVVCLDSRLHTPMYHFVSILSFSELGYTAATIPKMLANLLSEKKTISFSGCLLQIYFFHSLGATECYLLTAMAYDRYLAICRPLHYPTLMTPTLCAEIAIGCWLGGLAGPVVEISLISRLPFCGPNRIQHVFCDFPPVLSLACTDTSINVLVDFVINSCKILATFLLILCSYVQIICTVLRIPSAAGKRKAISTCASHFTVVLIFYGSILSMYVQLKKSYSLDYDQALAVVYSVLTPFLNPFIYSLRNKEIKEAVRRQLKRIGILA
How it was run: as §1

[7] = biological target: T7, OR6N2 (Homo sapiens) (UniProt Q8NGY6)
T7 sequence (whole entry): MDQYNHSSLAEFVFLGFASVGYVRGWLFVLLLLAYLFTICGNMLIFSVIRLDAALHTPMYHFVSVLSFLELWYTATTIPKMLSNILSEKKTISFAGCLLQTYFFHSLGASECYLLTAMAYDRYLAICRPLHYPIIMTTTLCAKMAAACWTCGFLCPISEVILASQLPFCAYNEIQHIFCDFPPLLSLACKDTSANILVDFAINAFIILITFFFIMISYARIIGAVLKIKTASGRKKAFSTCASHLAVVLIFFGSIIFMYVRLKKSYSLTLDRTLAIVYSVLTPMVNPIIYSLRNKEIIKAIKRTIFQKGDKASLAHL
How it was run: as §1

[8] = biological target: T8, OR6P1 (Homo sapiens) (UniProt Q8NGX9)
T8 sequence (whole entry): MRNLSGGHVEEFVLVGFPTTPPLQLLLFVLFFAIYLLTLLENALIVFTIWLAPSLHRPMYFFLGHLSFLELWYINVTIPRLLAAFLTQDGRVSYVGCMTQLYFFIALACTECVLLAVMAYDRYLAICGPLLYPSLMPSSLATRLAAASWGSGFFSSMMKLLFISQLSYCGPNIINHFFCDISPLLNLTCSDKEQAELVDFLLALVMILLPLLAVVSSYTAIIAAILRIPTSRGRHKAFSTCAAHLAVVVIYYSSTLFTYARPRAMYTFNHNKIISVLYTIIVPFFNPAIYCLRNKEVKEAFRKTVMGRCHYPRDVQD
How it was run: as §1

[9] = biological target: T9, OR6Q1 (Homo sapiens) (UniProt Q8NGQ2)
T9 sequence (whole entry): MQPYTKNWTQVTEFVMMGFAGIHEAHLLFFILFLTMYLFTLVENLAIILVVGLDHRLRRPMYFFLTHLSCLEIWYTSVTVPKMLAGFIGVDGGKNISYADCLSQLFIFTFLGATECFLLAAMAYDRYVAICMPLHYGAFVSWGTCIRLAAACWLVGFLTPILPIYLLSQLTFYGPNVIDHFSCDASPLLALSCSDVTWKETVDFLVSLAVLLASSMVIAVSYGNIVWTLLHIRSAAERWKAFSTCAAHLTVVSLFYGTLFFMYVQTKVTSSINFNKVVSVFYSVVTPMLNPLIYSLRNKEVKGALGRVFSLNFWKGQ
How it was run: as §1

[10] = biological target: T10, OR6S1 (Homo sapiens) (UniProt Q8NH40)
T10 sequence (whole entry): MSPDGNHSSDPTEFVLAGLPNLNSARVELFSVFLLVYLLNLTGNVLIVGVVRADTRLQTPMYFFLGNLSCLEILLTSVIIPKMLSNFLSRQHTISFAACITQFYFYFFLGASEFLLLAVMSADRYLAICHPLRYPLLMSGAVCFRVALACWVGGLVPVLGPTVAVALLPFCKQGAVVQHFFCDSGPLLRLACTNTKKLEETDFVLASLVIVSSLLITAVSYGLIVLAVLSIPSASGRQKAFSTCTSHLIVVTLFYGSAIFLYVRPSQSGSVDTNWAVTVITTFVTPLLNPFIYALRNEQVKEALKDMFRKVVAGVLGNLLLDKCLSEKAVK
How it was run: as §1

[11] = test system: T11, OR6S1 T42I V156I
T11 sequence (whole entry): T10 sequence (whole entry) with T42I, V156I
How it was run: as §1

[12] = biological target: T12, OR6T1 (Homo sapiens) (UniProt Q8NGN1)
T12 sequence (whole entry): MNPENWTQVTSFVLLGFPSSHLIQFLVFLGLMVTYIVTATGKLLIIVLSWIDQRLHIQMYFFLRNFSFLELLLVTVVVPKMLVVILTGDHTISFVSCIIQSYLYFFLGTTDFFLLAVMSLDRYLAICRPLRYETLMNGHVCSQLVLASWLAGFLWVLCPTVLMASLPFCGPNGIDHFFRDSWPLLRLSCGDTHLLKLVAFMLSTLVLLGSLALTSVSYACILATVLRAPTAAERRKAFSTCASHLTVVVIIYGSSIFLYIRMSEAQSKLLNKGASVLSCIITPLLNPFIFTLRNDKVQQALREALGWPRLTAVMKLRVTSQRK
How it was run: as §1

[13] = test system: T13, OR6T1 N2D
T13 sequence (whole entry): T12 sequence (whole entry) with N2D
How it was run: as §1

[14] = biological target: T14, OR6V1 (Homo sapiens) (UniProt Q8N148)
T14 sequence (whole entry): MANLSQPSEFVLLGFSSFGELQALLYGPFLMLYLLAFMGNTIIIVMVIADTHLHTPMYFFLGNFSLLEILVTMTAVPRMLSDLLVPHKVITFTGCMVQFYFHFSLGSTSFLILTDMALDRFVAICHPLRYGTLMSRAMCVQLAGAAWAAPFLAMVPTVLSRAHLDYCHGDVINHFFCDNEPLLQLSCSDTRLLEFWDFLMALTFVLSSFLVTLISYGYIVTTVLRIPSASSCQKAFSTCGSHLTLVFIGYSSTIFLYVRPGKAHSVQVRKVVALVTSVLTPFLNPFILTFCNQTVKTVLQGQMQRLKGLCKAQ
How it was run: as §1

[15] = biological target: T15, OR6X1 (Homo sapiens) (UniProt Q8NH79)
T15 sequence (whole entry): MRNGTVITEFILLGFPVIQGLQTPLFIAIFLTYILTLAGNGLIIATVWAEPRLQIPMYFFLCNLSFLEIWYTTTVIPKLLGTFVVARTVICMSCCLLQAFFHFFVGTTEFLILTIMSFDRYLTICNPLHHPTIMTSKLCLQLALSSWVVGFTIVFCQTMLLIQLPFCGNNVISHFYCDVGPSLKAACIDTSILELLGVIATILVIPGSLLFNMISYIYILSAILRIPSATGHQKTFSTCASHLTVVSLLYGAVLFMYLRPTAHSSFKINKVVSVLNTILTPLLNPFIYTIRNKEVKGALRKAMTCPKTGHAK
How it was run: as §1

[16] = biological target: T16, OR6Y1 (Homo sapiens) (UniProt Q8NGX8)
T16 sequence (whole entry): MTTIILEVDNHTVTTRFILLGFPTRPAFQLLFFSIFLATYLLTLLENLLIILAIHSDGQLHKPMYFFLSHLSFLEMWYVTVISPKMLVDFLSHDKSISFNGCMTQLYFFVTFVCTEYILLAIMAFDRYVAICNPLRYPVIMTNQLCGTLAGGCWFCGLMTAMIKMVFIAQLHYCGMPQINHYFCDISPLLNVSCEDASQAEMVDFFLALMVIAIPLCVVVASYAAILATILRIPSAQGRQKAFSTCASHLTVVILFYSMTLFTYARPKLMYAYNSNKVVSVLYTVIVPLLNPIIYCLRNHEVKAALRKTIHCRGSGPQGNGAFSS
How it was run: as §1

[17] = biological target: T17, OR7A10 (Homo sapiens) (UniProt O76100)
T17 sequence (whole entry): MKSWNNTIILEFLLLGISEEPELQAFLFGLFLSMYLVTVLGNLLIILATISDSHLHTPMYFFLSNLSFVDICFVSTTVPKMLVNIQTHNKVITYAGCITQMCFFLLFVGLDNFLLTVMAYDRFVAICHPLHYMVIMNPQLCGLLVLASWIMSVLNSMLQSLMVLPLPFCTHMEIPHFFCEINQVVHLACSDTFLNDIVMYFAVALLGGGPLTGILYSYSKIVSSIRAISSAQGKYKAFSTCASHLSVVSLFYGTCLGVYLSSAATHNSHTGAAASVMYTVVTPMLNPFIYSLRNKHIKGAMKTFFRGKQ
How it was run: as §1

[18] = biological target: T18, OR7A17 (Homo sapiens) (UniProt O14581)
T18 sequence (whole entry): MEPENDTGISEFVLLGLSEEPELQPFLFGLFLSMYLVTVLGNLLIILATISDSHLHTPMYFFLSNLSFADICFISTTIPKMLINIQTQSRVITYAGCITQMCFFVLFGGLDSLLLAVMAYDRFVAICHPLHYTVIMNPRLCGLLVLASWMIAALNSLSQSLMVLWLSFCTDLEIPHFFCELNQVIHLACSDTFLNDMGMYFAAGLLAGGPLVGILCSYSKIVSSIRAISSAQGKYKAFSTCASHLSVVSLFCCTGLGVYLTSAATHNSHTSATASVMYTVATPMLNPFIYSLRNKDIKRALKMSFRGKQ
How it was run: as §1

[19] = biological target: T19, OR7A5 (Homo sapiens) (UniProt Q15622)
T19 sequence (whole entry): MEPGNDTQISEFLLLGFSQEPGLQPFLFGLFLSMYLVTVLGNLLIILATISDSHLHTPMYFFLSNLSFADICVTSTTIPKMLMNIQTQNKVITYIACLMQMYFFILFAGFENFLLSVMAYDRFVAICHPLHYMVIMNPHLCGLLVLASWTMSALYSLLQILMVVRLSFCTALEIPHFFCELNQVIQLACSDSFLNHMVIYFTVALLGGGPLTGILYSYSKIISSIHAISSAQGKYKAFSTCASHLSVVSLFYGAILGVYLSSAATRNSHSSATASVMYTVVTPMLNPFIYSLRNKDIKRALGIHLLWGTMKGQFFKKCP
How it was run: as §1

[20] = biological target: T20, OR6K3 (Homo sapiens) (UniProt Q8NGY3)
T20 sequence (whole entry): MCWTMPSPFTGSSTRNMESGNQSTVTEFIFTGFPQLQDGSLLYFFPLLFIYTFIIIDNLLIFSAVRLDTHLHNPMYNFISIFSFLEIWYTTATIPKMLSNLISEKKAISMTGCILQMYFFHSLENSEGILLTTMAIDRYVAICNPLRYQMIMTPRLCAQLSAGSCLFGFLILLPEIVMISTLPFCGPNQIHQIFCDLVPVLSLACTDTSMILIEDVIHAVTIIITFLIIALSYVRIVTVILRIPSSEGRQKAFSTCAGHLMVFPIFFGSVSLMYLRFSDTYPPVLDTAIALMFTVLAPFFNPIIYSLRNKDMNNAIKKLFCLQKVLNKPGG
How it was run: as §1

Measured: odorant receptor agonist call

CC1=NC(C)C(C)S1 (centres undefined)
inactive: [1] | [2] | [3] | [4] | [5] | [6] | [7] | [8] | [9] | [10] | [11] | [12] | [13] | [14] | [15] | [16] | [17] | [18] | [19]

CCCCCC(S)C(C)CO (centres undefined)
inactive: [20] | [2] | [3] | [6] | [7] | [8] | [9] | [10] | [12] | [14] | [15] | [16] | [17] | [18] | [19]

Reference: the M2OR odorant receptor database
